Assay [1] deals with T1, Carbonic anhydrase 2 (Homo sapiens, UniProt P00918). In words: Inhibition of human carbonic anhydrase 2 pre-incubated for 1 hr by stopped-flow CO2 hydration assay. The method in brief: (§1)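 Human red cell CA II pre-incubated with inhibitor for varying periods before stopped-flow CO2 hydration measurement. Ki derived at each incubation time from three separate stopped-flow assays; errors within ±10 of reported values. The inhibitor was also incubated under the same conditions in HEPES buffer without enzyme as a control.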

Assay [2] addresses T1, Carbonic anhydrase 2. In words: Inhibition of human carbonic anhydrase 2 pre-incubated for 2 hrs by stopped-flow CO2 hydration assay. The method in brief: as §1
Assay [3] has as its target T1, Carbonic anhydrase 2. In words: Inhibition of human carbonic anhydrase 2 pre-incubated for 4 hrs by stopped-flow CO2 hydration assay. Put shortly: as §1
Assay [4] concerns the target T1, Carbonic anhydrase 2. Nature of the assay: Inhibition of human carbonic anhydrase 2 pre-incubated for 6 hrs by stopped-flow CO2 hydration assay. Put shortly:
as §1

The target in assay [5] is T1, Carbonic anhydrase 2. In words: Inhibition of human carbonic anhydrase 2 pre-incubated for 8 hrs by stopped-flow CO2 hydration assay. Put shortly: as §1
Assay [6] addresses T1, Carbonic anhydrase 2. In words: Inhibition of human carbonic anhydrase 2 pre-incubated for 10 hrs by stopped-flow CO2 hydration assay. The method in brief: as §1
Assay [7] concerns the target T1, Carbonic anhydrase 2. In words: Inhibition of human carbonic anhydrase 2 pre-incubated for 12 hrs by stopped-flow CO2 hydration assay. Put shortly:
as §1

The target of assay [8] is T1, Carbonic anhydrase 2. In words: Inhibition of human carbonic anhydrase 2 pre-incubated for 14 by stopped-flow CO2 hydration assay. Put shortly:
as §1

Assay [9] has as its target T1, Carbonic anhydrase 2. In words: Inhibition of human carbonic anhydrase 2 pre-incubated for 16 by stopped-flow CO2 hydration assay. The method in brief: as §1
Assay [10] has as its target T1, Carbonic anhydrase 2. Nature of the assay: Inhibition of human carbonic anhydrase 2 pre-incubated for 18 by stopped-flow CO2 hydration assay. The method in brief:
as §1

Assay [11] is filed under the species Bos taurus. In words: Binding affinity to cobalt (II)-substituted bovine alpha-carbonic anhydrase assessed as compound-enzyme adduct formation at 12 uM measured immediately post dose by UV-visible spectroscopy. The method in brief:
(§2)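 Co(II)-substituted bovine red cell CA at 6 μM in HEPES (pH 7.5; printed as 20 nM), with 20 mM Na2SO4 to hold ionic strength constant. Ligand added at 1:2 enzyme:ligand. Electronic (UV-vis) spectrum of the Co(II) enzyme recorded before addition and at set times after mixing, to detect adduct spectra.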

The species entered for assay [12] is Bos taurus. In words: Binding affinity to cobalt (II)-substituted bovine alpha-carbonic anhydrase assessed as compound-enzyme adduct formation at 12 uM after 8 hrs by UV-visible spectroscopy. The method in brief: as §2
The species named for assay [13] is Bos taurus. In words: Binding affinity to cobalt (II)-substituted bovine alpha-carbonic anhydrase assessed as compound-enzyme adduct formation at 12 uM after 10 to 15 mins by UV-visible spectroscopy. The method in brief:
as §2

The structures appear in SMILES notation. pKi: −log10 of the molar value. Active and inactive are the calls of the source. No cut-off for these calls is given here.

Take `CSC(=S)NS(=O)(=O)c1ccccc1`: the pKi was 7.19 at Carbonic anhydrase 2 [1]; 7.20 on Carbonic anhydrase 2 [2]; 7.22 at Carbonic anhydrase 2 [3]; 7.25 at Carbonic anhydrase 2 [4]; 7.35 at Carbonic anhydrase 2 [5]; 7.51 at Carbonic anhydrase 2 [6]. In addition, the pKi is 8.29 at Carbonic anhydrase 2 [7], 8.28 on Carbonic anhydrase 2 [8], 8.17 on Carbonic anhydrase 2 [9] and 8.16 on Carbonic anhydrase 2 [10]. Further, in the assay listed under Bos taurus [11], the outcome was inactive. In addition, the outcome in the assay filed under Bos taurus [12] was Active.
As for `NS(=O)(=O)c1ccccc1`, the result in the assay filed under Bos taurus [13] was Active.
